The full list was thinned out, with hits kept by preference.
Insulin prom act = activators of insulin promoter-driven GFP, primary screen, imaging, TRM-6 cells (human fetal islet line), eGFP reporter, cell count; 130,000 tested, 0.81% active; plate-scaled: unstimulated 0, stimulated control 100; AID 1296, 2008; activation, % at 2 µM;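 active = activation at 2 µM above a set limit, confirmed on inspection of the cell images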;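 note: share of cells whose green reporter signal exceeds an intensity cutoff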
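System – TRM-6 insulin promoter–eGFP reporter cells · Probe or stimulus – 0.75 µM tamoxifen as reporter inducer · Dosing – single-point 2 µM compound dose · Incubation – tamoxifen pre-incubation 15 h overnight, then compound exposure 48 h at 37 °C · Measured by – fixed-cell fluorescence microscopy, eGFP plus Hoechst · Evaluation – percent GFP-positive cells normalized to per-plate controls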
Hits are given with their value; 0 = inactive.

SMILES	Insulin prom act
N#C/C(=C\c1ccc(N2CCCCC2)o1)C(=O)Nc1cccc(Br)c1	0
CCN1CCCC1CNCc1cccc(OC)c1OCc1ccccc1F (configuration not stated)	0
CCOc1cc(CNCCO)cc(Br)c1OCc1ccc(Cl)cc1Cl	0
O=C(Cc1ccccc1)Nc1ccc(CN2CCOCC2)cc1	0
CC(=O)c1cnc2scnn2c1=O	0
O=C(/C=C/c1ccccc1)OCc1cncs1	0
CCOC(=O)/C(C#N)=C/c1cccc(F)c1	0
COC(=O)c1sccc1NC(=S)Nc1cc(OC)ccc1OC	0
CN(C)S(=O)(=O)c1cc(NC(=O)[C@H](Cc2ccccc2)N2C(=O)c3ccccc3C2=O)ccc1Cl	414.3
COCc1nnc(N)s1	0
CCC1(CC)C(=O)NC(=O)NC1=Nc1cccc(OC)c1	168
Cc1ccc(S(=O)(=O)N2CCOCC2)cc1NC(=O)COC(=O)CNC(=O)c1ccc(Oc2ccccc2)cc1	0
COc1ccc(OC)c(C2C3CN(C(C)C)CC=C3C(C#N)=C(N)C2(C#N)C#N)c1 (configuration not stated)	479
Cc1ccc(C(=O)NC(=C(Cl)Cl)S(=O)(=O)c2ccc(Cl)cc2)cc1	0
O=C(NCc1cccnc1)c1nc(-c2ccc(C(F)(F)F)cc2)no1	300
O=C(C[n+]1cccc(CNC(=O)c2ccc(OC(F)F)cc2)c1)c1ccccc1	341.2
Cc1onc(-c2ccccc2)c1C(=O)N1CCN(C)CC1	100
O=c1c(-c2cc3ccccc3o2)[n+]([O-])c2ccccc2n1OCc1ccccn1	0
COc1ccc(/C=N\NC(=O)c2cccc(Br)c2)c(OC)c1	0
COc1ccc2c(c1)nc(SCC(=O)c1ccc(Br)s1)n2C	0
CC(=O)Nc1ccc(-n2cnnn2)cc1	512
CC(C)Nc1ncnc2ccc(Br)cc12	0
CC(=O)Nc1ccc(S(=O)(=O)NNC(=O)COc2cc(C)ccc2C(C)C)cc1	0
O=C(NN=C1C2CC3CC(C2)CC1C3)c1cccc(S(=O)(=O)N2CCOCC2)c1	0
CC(=O)NC(c1ccc(F)cc1)c1cccnc1 (configuration not stated)	0
SMILES	Insulin prom act
CS(=O)(=O)c1ccc2nc(NC(NC(=O)c3ccco3)(C(F)(F)F)C(F)(F)F)sc2c1	0
N#C/C(=C(/O)C(Cl)c1ccccc1)c1nc2ccccc2s1 (configuration not stated)	0
COc1cccc(C2C3CN(C)CC=C3C(C#N)=C(N)C2(C#N)C#N)c1OC (configuration not stated)	147.2
CC1CC(C)CN(C(=O)Cn2c(SCC(=O)N3CCc4ccccc4C3)nc3ccccc32)C1 (configuration not stated)	0
COc1ccc(Cn2c(=O)[nH]c3cc(C(=O)Nc4ccc(N5CCN(C)CC5)cc4)ccc32)cc1	0
O=C1c2cccc3cccc(c23)C(=O)N1CCN1CCN(C(=S)Nc2ccc(F)cc2)CC1	0
COc1ccc(NC(=O)C(CCS(C)(=O)=O)N2C(=O)c3ccccc3C2=O)cc1 (configuration not stated)	0
CCOc1cc(-c2noc(CCC(=O)Nc3cccnc3)n2)ccc1OC	0
COc1ccc(CCN2CC(C(=O)O)CC2=O)cc1 (configuration not stated)	0
COc1ccc(-c2cc(C(F)(F)F)c(C#N)c(SCC(=O)Nc3ccc(C)cc3)n2)cc1	0
CSCCC(NC(=O)c1c(C)oc2c1CCCC2)C(=O)O (configuration not stated)	0
Cc1noc(C)c1C(=O)N1CCN(S(=O)(=O)c2ccc(F)cc2)CC1	0
O=C(Cn1cc(C(=O)c2ccco2)c2ccccc21)NCc1ccco1	97
Cc1cccc(OCCCC(=O)NC(C)c2ccccc2)c1 (configuration not stated)	85
OC1CCCN(Cc2c3ccccc3cc3ccccc23)C1 (configuration not stated)	0
CCOC(=O)c1cnc(SCc2ccccc2)nc1N	0
COc1ccc(-c2nc(=S)n3ccsc3n2)cc1OC	0
COc1ccc(NC(=O)CN2c3cccc4cccc(c34)S2(=O)=O)cc1	0
Cc1cc(=O)oc(C)c1C(=O)NCc1c(F)cc(F)cc1F	136
Oc1ccc(CN2CCN(Cc3ccccc3)CC2)c2cccnc12	0
Cc1ccc(OCc2nc(-c3ccccn3)n[nH]2)cc1	0
O=C1C2(c3ccccc3)CN(CCO)CC1(c1ccccc1)CN(CCO)C2	0
CCOC(=O)c1cnc(SCc2ccc(C(C)(C)C)cc2)nc1N	514
O=C(Nc1nnc(C2CC2)s1)c1cccc(S(=O)(=O)N2CCc3ccccc32)c1	0
CCOC(=O)C1CCN(c2ncnc3c2c(-c2ccccc2)cn3-c2ccccc2)CC1	0
SMILES	Insulin prom act
O=C(NCCCN1CCCC1=O)c1ccc2c(=O)n(-c3ccc(F)cc3)c(=S)[nH]c2c1	0
Cc1cccc2sc(NNC(=O)C3COc4ccccc4O3)nc12 (configuration not stated)	0
Cc1ccc(-c2nn(-c3ccccc3)cc2NC(=O)c2ccccc2)cc1	0
COc1cc(C(=O)NCC(=O)N/N=C(C)\C=C\c2ccccc2)cc(OC)c1OC	0
Oc1ccccc1C1=Nc2ncnn2C(c2ccccc2)C1 (configuration not stated)	0
CC1CCN(C(=O)CSCC(=O)Nc2nc(-c3cccs3)cs2)CC1	0
O=C1NC(=O)/C(=C\c2cn(Cc3ccccc3F)c3ccccc23)N1	0
Cc1cc(C)n(S(=O)(=O)/C=C/c2ccccc2)n1	0
CC(=O)Nc1sc(/C(C#N)=C/c2ccc(Cl)c(Cl)c2)nc1-c1ccc(C)cc1	223
COc1ccc(NC(=O)CSc2nnnn2C)cc1	0
CCC[C@@H]1C[C@@H](C(=O)N[C@H]([C@@H](C)O)[C@H]2O[C@H](SC)[C@H](O)[C@@H](O)C2O)N(C)C1 (some centres not stated)	0
CCCCC(Nc1ncnc2ccccc12)C(=O)O (configuration not stated)	0
COC(=O)c1cn(C(=O)c2cccc(C)c2)c2ccccc12	483.3
Cc1oc2ccc(NS(=O)(=O)c3ccccc3)cc2c1C(=O)Nc1ccccc1	0
CCOc1cc(CNCC2CCCN2CC)cc(Cl)c1OC (configuration not stated)	345
O=S(=O)(Nc1ccncc1Cl)c1ccc2ccccc2c1	0
N#Cc1c2c(c(-c3ccccc3Cl)[nH]c1=S)CCCC2	0
COc1ccc(C(=O)NC2=NCCS2)cc1S(=O)(=O)N1CCCCC1C (configuration not stated)	0
O=[N+]([O-])c1cc(CN2CCN(c3ccccc3)CC2)c(O)c2ncccc12	330
COC(=O)c1cn(C(=O)c2ccc(C)c(C)c2)c2ccccc12	0
COc1ccc(C2C(C#N)=C(N)Nc3onc(C(C)(C)C)c32)c(OC)c1 (configuration not stated)	0
Cc1cccc2cc(CN(Cc3ccco3)C(=O)c3cccs3)c(=O)[nH]c12	0
Cc1ccccc1C(=O)Nc1cccc(C#N)c1	0
Cc1[nH]nc2c1C(c1cc(Br)cs1)C(C#N)=C(N)O2 (configuration not stated)	0
O=C(c1c(F)c(F)c(F)c(F)c1F)N1CCN(c2cccc(C(F)(F)F)c2)CC1	0
COc1ccc(CCNC(=O)C2CCN(S(=O)(=O)c3c(C)noc3C)CC2)cc1OC	0
O=C(/C=C/c1ccc(-c2ccc(F)cc2)o1)N1CCCC1	0
CCCn1c(OC)nc2c1c(=O)n(C)c(=O)n2C	0

Compound activity from PubChem BioAssay.
